One block for each molecule: values may come before it.
Experiments:
C57BL/6J mice = assay: Thioglycollate-induced peritonitis; assay type: in vivo; settings: oral gavage; for level of ICAM1 and CCR2: cells of the peritoneal lavage
[1] = tested on: LPS-stimulated THP-1 cells; assay: CCL2 expression in LPS-stimulated THP-1 cells; assay type: cell-based, human; settings: increasing concentrations
[2] = tested on: LPS-stimulated primary murine glia cells; assay: total-CCL2 and pE1-CCL2 ELISA of LPS-stimulated primary glia cells; assay type: cell-based; settings: varying doses
[3] = tested on: LPS-stimulated primary glia cells; assay: CCL2 gene expression; assay type: cell-based, murine; settings: doses of 0.625 and 2.5 µM
Procedure, shortened: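 Primary glia came from newborn C57BL/6J pups at postnatal day 1. Brains were triturated, strained at 100 and 40 µm, and 6 × 10^5 cells were seeded on poly-L-lysine in DMEM/F12 with 5% FBS and 0.05% gentamicin at 37°C and 5% CO2. Medium was renewed at day 7, and cells (about 85% astrocytes, 15% microglia) were used 12 days after seeding. After LPS stimulation, RNA went to random-primed cDNA and SYBR Green qPCR (comparative quantitation), n = 3–4, ANOVA/Tukey.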

[4] = tested on: murine primary macrophages; assay: pE1-CCL2 secreted from LPS-stimulated primary macrophages; assay type: cell-based
Procedure, shortened: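 Blood was drawn by cardiac puncture into heparin from isoflurane-anaesthetised (2%) mice. PBMCs were separated on an LSM 1077 gradient, grown overnight, and adherent cells were detached with accutase and plated at 1 × 10^5 cells/well. Cells were stimulated with 1 µg/ml LPS (E. coli O55:B5) for 24 h. Medium pE1-CCL2 was measured by ELISA with 50 ng/well rabbit anti-mJE capture (coated 4–7 days, 4°C), read at 450 nm minus 550 nm.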

[5] = tested on: human primary macrophages; assay: pE1-CCL2 secreted from LPS-stimulated primary macrophages; assay type: cell-based
Procedure, shortened: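 Human PBMCs were separated on an LSM 1077 density gradient and grown overnight at 37°C and 5% CO2. Adherent monocytes/macrophages were detached with accutase, plated at 1 × 10^5 cells/well and stimulated with 1 µg/ml LPS (E. coli O55:B5) for 24 h. Medium pE1-CCL2 was measured by sandwich ELISA: capture with 25 ng/well goat anti-hMCP-1 (overnight, 4°C), samples 2 h at room temperature, TMB read at 450 nm minus 550 nm.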

THP-1 cells = assay: TransWell chemotaxis assay; assay type: cell-based, human; settings: THP-1 monocytes, 2 h migration
Procedure, shortened: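 THP-1 cells were grown in RPMI with 10% FBS and 50 µg/ml gentamicin at 37°C and 5% CO2, with mycoplasma checks. Cells at 1 × 10^6 per 100 µl RPMI1640 went into the upper chamber of 5 µm-pore TransWells, with chemoattractant below and serum-free RPMI as negative control. After 2 h at 37°C, 70 mM EDTA released bound cells (15 min, 37°C). Migrated cells were counted by cell counter or by FACS against 5000 Trucount beads.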

[6] = Degradation of CCL2 in human plasma; assay type: in vitro ADME; settings: incubation with human plasma
Procedure, shortened: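 CCL2(Q1-76) was incubated with human plasma, either directly or after pre-incubation with recombinant human QC. N-terminal cleavage products were read by linear-mode MALDI-TOF-MS in positive ion mode over 2000–20,000 amu, calibrated with insulin and myoglobin. Each spectrum sums at least 6 × 100 laser pulses.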

CCR2 = CCR2 (Homo sapiens, UniProt P41597); assay: CCR2 receptor internalization assay; assay type: cell-based; settings: human THP-1 monocytes, 45 min at 37°C, FACS
Procedure, shortened: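 THP-1 cells were maintained in RPMI with 10% FBS and 50 µg/ml gentamicin at 37°C, 5% CO2, and checked for mycoplasma. 6 × 10^5 cells were exposed in serum-free RPMI 1640 to N-terminal CCL2 variant ligands, then harvested into cold PBS. They were Fc-blocked for 10 min at 4°C and stained 30 min at 4°C with PE anti-CCR2 or IgG2B isotype control. After a PBS wash, they were analysed by flow cytometry.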

human recombinant DP4 = human recombinant DP4 (Homo sapiens, UniProt P27487); assay: Degradation of MCPs by DP4; assay type: biochemical; settings: for N-terminal truncation by recombinant human DP4: 10 µg/ml in 25 mM Tris/HCl pH 7.6; for truncation by DP4: mature state bearing a pE-residue
Procedure, shortened: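 Recombinant CCL2, CCL7, CCL8 and CCL13 (Gln- and pGlu-forms) were either pre-incubated with recombinant human QC (0.6 µg/ml) for 2 h at 30°C and then incubated with recombinant human DP4, or incubated with DP4 alone. Truncation products were read by linear-mode MALDI-TOF-MS in positive ion mode over 2000–20,000 amu, summing at least 6 × 100 laser pulses.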

ApoE3*Leiden mice = assay: Cuff-induced accelerated atherosclerosis; assay type: in vivo
murine QC = murine QC (Mus musculus, UniProt Q9CYK2); assay: QC inhibition, Ki-values at pH 8; assay type: biochemical
[7] = tested on: models of Alzheimer's disease; settings: high doses for up to 6 months ref Schilling et al, 2008; cited from earlier work
murine isoQC = murine isoQC (Mus musculus, UniProt Q8BH73); assay: isoQC inhibition, Ki-values at pH 8; assay type: biochemical
human isoQC = human isoQC (Homo sapiens, UniProt Q9NXS2); assay: isoQC inhibition, Ki-values at pH 8; assay type: biochemical
[8] = 2 days after surgery, drinking water 2.4 mg/ml

Chain of human recombinant DP4 (P27487 whole entry, the tested form may be a part): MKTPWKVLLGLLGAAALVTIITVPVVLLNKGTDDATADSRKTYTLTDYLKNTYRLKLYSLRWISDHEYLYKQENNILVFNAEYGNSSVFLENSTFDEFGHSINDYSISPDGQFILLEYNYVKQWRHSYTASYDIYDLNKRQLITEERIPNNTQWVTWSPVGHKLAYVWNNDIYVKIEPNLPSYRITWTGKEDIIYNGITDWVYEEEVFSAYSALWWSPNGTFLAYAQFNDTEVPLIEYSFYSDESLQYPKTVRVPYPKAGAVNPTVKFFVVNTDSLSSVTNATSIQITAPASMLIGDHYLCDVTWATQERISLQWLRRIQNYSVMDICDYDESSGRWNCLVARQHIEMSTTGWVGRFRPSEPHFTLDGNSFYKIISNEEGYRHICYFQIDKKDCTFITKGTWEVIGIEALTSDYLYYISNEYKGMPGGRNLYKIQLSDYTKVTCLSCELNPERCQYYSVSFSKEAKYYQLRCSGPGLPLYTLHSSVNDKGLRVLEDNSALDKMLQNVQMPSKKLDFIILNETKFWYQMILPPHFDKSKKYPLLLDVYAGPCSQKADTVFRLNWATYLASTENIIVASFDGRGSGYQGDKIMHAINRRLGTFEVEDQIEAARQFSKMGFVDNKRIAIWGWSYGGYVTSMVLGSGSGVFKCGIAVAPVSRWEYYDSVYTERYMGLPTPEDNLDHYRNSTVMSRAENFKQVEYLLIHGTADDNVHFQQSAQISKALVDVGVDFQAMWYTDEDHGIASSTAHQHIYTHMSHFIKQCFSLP
Chain of murine isoQC (Q8BH73 whole entry): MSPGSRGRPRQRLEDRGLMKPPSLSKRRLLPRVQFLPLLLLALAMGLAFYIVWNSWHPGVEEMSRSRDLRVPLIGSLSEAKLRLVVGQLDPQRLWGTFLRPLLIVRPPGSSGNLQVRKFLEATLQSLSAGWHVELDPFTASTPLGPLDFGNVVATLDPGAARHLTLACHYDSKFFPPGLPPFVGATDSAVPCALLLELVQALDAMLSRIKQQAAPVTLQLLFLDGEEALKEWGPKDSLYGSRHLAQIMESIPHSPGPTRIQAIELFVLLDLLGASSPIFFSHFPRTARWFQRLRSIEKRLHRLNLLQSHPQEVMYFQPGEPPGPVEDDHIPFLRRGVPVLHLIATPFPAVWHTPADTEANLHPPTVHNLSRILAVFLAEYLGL
Chain of murine QC (Q9CYK2 36-362): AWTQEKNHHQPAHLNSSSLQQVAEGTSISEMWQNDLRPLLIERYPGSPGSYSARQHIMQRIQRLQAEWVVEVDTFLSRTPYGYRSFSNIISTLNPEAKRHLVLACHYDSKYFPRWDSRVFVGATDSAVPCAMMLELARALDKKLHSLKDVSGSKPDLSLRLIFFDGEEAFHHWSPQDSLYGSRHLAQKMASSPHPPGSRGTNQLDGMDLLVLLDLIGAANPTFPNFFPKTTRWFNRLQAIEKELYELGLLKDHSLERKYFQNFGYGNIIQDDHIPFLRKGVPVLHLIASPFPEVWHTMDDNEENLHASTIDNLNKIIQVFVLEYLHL
Chain of CCR2 (P41597 whole entry): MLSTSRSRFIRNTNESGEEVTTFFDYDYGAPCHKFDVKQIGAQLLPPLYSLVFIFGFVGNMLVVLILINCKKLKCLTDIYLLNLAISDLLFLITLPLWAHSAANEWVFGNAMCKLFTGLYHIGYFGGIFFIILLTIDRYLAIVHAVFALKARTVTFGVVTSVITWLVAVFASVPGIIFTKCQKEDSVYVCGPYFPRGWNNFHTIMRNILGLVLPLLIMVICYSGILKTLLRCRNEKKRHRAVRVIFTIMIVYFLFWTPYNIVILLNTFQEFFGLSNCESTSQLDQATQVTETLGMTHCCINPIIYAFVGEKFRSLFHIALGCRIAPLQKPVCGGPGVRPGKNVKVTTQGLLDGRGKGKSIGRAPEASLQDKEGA
Chain of human isoQC (Q9NXS2 whole entry): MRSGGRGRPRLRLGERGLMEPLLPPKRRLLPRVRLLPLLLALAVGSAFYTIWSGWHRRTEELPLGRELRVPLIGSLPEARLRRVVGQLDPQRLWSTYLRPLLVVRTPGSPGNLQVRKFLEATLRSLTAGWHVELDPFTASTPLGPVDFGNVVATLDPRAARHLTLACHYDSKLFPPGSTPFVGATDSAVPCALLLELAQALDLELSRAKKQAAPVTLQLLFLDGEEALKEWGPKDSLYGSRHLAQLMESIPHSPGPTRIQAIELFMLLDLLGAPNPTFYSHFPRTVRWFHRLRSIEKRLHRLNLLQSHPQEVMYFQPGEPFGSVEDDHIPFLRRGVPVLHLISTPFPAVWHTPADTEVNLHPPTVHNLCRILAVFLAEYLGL

Molecule: CCCOc1ccc(C2C(=O)NC(=O)N2c2ccc3[nH]cnc3c2)cc1 (centres unmarked) [PQ529, 1-(1H-benzo[d]imidazol-5-yl) -5-(4-propoxyphenyl) imidazolidine-2,4-dione]
gene expression of CCL2, CCL7, IL-6 and TNF-alpha in cells of the peritoneal lavage (C57BL/6J mice): without changing | number of monocytes after stimulation with thioglycollate (C57BL/6J mice): reduced the number of monocytes | level of ICAM1 and CCR2 (C57BL/6J mice): unchanged | CCL2 expression [1]: did not show an effect | concentration of pE^1-CCL2 [2]: decreased the concentration of pE^1-CCL2 dose-dependently | CCL2 mRNA [3]: slight but significant increase | pE^1-CCL2 secreted [4]: reduced | pE^1-CCL2 secreted [5]: reduced

CCR2 internalization (CCR2): most potent | N-terminal truncation by recombinant human DP4 (human recombinant DP4): prevented N-terminal truncation
Molecule: CCL2(pE^1-76): mature human CCL2 with N-terminal pyroglutamate residue
monocyte attraction (chemotaxis) (THP-1 cells): highest efficacy | N-terminal degradation in human plasma [6]: completely resistant to cleavage

Molecule: COc1ccc(NC(=S)NCCCn2ccnc2)cc1OC [PQ50, 1-(3-(1H-Imidazol-1-yl)propyl)-3-(3,4-dimethoxyphenyl)thiourea]
gene expression of CCL2, CCL7, IL-6 and TNF-alpha in cells of the peritoneal lavage (C57BL/6J mice): without changing | number of monocytes after stimulation with thioglycollate (C57BL/6J mice): reduced the number of monocytes | level of ICAM1 and CCR2 (C57BL/6J mice): unchanged | area of the media (ApoE3*Leiden mice; 2 weeks after surgery): reduced | total area within the outer diameter of the vessel segment, area of the interna, number of foam cells (ApoE3*Leiden mice; 2 weeks after surgery): did not affect | CCL2-immunopositive area (ApoE3*Leiden mice; 2 weeks after surgery, treated vs untreated): did not differ | reduction of monocytes at the cuffed vessel segments (ApoE3*Leiden mice; [8]): 67% | reduction of total adhering cells at the cuffed vessel segments (ApoE3*Leiden mice; [8]): 45% | Ki (murine QC): 170 nM | toxicity [7]: without overt signs of toxicity | Ki (murine isoQC): 246 nM | Ki (human isoQC): 236 nM

Molecule: CCL2(D^3-76): DP4-cleavage product of CCL2
monocyte attraction (chemotaxis) (THP-1 cells): shift to higher concentrations needed to elicit chemotaxis

N-terminal truncation by recombinant human DP4 (human recombinant DP4): susceptible to cleavage
Molecule: CCL2(Q^1-76): recombinant human CCL2 possessing an N-terminal glutaminyl residue (immature form)

truncation by DP4 (human recombinant DP4): protected against truncation
Molecule: CCL13: recombinant human CCL13, MCP family member

truncation by DP4 (human recombinant DP4): protected against truncation
Molecule: CCL7: recombinant human CCL7, MCP family member

truncation by DP4 (human recombinant DP4): protected against truncation
B1: CCL8: recombinant human CCL8 (MCP-2) (protein, UniProt P80075 24-99, looked up)
C-C motif chemokine 8: QPDSVSIPITCCFNVINRKIPIQRLESYTRITNIQCPKEAVIFKTKRGKEVCADPKERWVRDSMKHLDQIFQNLKP
